What was measured:
Mus musculus [1] = assay: Anticonvulsant activity in Swiss Albino mouse at 30 mg/kg after 0.5 hrs by MES screen test; type: functional
Outline: (§1)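 Swiss albino mice (25–30 g) given 30 mg/kg i.p. Maximal electroshock (MES) seizure test run 0.5 and 4 h after dosing. Activity read out as % of animals protected. Phenytoin at 30 mg/kg i.p. served as standard.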

Mus musculus [2] = assay: Anticonvulsant activity in swiss Albino mouse at 30 mg/kg after 4 hrs by MES screen test; type: functional; outline: as §1
Mus musculus [3] = assay: Neurotoxicity in Swiss Albino mouse at 30 mg/kg after 0.5 hrs by rotarod test; type: toxicity, organism-based; set-up: dose 30 mg/kg; details: in vivo
Outline: (§2)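 Swiss albino mice received 30 mg/kg i.p. Motor impairment scored on the rotarod 0.5 and 4 h after dosing. Results given as number of animals showing toxicity over number tested.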

Mus musculus [4] = assay: Neurotoxicity in Swiss Albino mouse at 30 mg/kg after 4 hrs by rotarod test; type: toxicity, organism-based; set-up: dose 30 mg/kg; details: in vivo; outline: as §2
[5] = Lipophilicity, log P of the compound; type: physicochemical; details: octanol/water

SMILES: COc1ccc2nc(NC(=O)N/N=C(\C)c3ccc([N+](=O)[O-])cc3)sc2c1
- Activity (Mus musculus [1]): 100%
- Activity (Mus musculus [2]): 100%
- Activity (Mus musculus [3]): Not Active
- Activity (Mus musculus [4]): Not Active

SMILES: COc1ccc2nc(NC(=O)NN=C(c3ccccc3)c3ccccc3)sc2c1
- Activity (Mus musculus [1]): 100%
- Activity (Mus musculus [2]): 100%
- Activity (Mus musculus [3]): Not Active
- Activity (Mus musculus [4]): Not Active

SMILES: Cc1ccc2nc(NC(=O)NN=C(c3ccccc3)c3ccccc3)sc2c1
- Activity (Mus musculus [1]): 33.3%
- Activity (Mus musculus [2]): 33.3%

SMILES: C/C(=N\NC(=O)Nc1nc2ccc(Cl)cc2s1)c1ccccc1
- Activity (Mus musculus [1]): 100%
- Activity (Mus musculus [2]): 83.3%
- Activity (Mus musculus [3]): Not Active
- Activity (Mus musculus [4]): Not Active
- logP [5]: 3.12

SMILES: COc1ccc(/C(C)=N/NC(=O)Nc2nc3ccc(OC)cc3s2)cc1
- Activity (Mus musculus [1]): 83.3%
- Activity (Mus musculus [2]): 83.3%
- Activity (Mus musculus [3]): Not Active
- Activity (Mus musculus [4]): Not Active

SMILES: O=C(NN=C(c1ccccc1)c1ccccc1)Nc1nc2ccc(Cl)cc2s1
- Activity (Mus musculus [1]): 50%
- Activity (Mus musculus [2]): 33.3%

SMILES: COc1ccc(/C(C)=N/NC(=O)Nc2nc3ccc(C)cc3s2)cc1
- Activity (Mus musculus [1]): 83.3%
- Activity (Mus musculus [2]): 83.3%
- Activity (Mus musculus [3]): Not Active
- Activity (Mus musculus [4]): Not Active

SMILES: C/C(=N\NC(=O)Nc1nc2ccc(Cl)cc2s1)c1ccc([N+](=O)[O-])cc1
- Activity (Mus musculus [1]): 33.3%
- Activity (Mus musculus [2]): 33.3%

SMILES: C/C(=N\NC(=O)Nc1nc2ccc(Cl)cc2s1)c1ccc(O)cc1
- Activity (Mus musculus [1]): 50%
- Activity (Mus musculus [2]): 50%

SMILES: COc1ccc(/C(C)=N/NC(=O)Nc2nc3ccc(Cl)cc3s2)cc1
- Activity (Mus musculus [1]): 66.6%
- Activity (Mus musculus [2]): 66.6%

SMILES: C/C(=N\NC(=O)Nc1nc2ccc(C)cc2s1)c1ccc(O)cc1
- Activity (Mus musculus [1]): 66.6%
- Activity (Mus musculus [2]): 66.6%

SMILES: COc1ccc2nc(NC(=O)N/N=C(\C)c3ccccc3)sc2c1
- Activity (Mus musculus [1]): 83.3%
- Activity (Mus musculus [2]): 66.6%
- Activity (Mus musculus [3]): Not Active
- Activity (Mus musculus [4]): Not Active

SMILES: C/C(=N\NC(=O)Nc1nc2ccc(C)cc2s1)c1ccccc1
- Activity (Mus musculus [1]): 33.3%
- Activity (Mus musculus [2]): 33.3%

SMILES: O=C1NC(=O)C(c2ccccc2)(c2ccccc2)N1 [PHENYTOIN]
- Activity (Mus musculus [1]): 100%
- Activity (Mus musculus [2]): 100%
- Activity (Mus musculus [3]): Not Active
- Activity (Mus musculus [4]): Not Active

SMILES: COc1ccc2nc(NC(=O)N/N=C(\C)c3ccc(O)cc3)sc2c1
- Activity (Mus musculus [1]): 66.6%
- Activity (Mus musculus [2]): 50%

SMILES: C/C(=N\NC(=O)Nc1nc2ccc(C)cc2s1)c1ccc([N+](=O)[O-])cc1
- Activity (Mus musculus [1]): 100%
- Activity (Mus musculus [2]): 100%
- Activity (Mus musculus [3]): Not Active
- Activity (Mus musculus [4]): Not Active
- logP [5]: 3.22

From ChEMBL document CHEMBL1149561, “Synthesis of benzothiazole semicarbazones as novel anticonvulsants--the role of hydrophobic domain” (Bioorg Med Chem Lett, 2007)
